# Measured values: PubChem BioAssay
# Some of the results follow. Results filed as inconclusive are left out. Unmarked numbers belong to inactive results. Activity calls are given as the source filed them.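 Rule for the calls, unless noted: active = thallium entry rate above the same plate's blocked-transporter control wells by more than 3 SD; inconclusive = the two repeat wells disagree; inactive = the rest.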
# What was measured:
# [1] = molecular target: Solute carrier family 12 member 5 (Homo sapiens) (UniProt Q9H2X9); test: retest of KCC2 transport modulators without sodium – cell-based, HEK293 KCC2, thallium flux, secondary assay, confirmation (AID 1713;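 active = thallium flux slope above the same plate's solvent-only control mean plus 3 SD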); conditions: FluoZin2 fluorescence, at 10 µM, active compounds read high
# Chain of Solute carrier family 12 member 5 (Homo sapiens) (Q9H2X9 whole entry, looked up): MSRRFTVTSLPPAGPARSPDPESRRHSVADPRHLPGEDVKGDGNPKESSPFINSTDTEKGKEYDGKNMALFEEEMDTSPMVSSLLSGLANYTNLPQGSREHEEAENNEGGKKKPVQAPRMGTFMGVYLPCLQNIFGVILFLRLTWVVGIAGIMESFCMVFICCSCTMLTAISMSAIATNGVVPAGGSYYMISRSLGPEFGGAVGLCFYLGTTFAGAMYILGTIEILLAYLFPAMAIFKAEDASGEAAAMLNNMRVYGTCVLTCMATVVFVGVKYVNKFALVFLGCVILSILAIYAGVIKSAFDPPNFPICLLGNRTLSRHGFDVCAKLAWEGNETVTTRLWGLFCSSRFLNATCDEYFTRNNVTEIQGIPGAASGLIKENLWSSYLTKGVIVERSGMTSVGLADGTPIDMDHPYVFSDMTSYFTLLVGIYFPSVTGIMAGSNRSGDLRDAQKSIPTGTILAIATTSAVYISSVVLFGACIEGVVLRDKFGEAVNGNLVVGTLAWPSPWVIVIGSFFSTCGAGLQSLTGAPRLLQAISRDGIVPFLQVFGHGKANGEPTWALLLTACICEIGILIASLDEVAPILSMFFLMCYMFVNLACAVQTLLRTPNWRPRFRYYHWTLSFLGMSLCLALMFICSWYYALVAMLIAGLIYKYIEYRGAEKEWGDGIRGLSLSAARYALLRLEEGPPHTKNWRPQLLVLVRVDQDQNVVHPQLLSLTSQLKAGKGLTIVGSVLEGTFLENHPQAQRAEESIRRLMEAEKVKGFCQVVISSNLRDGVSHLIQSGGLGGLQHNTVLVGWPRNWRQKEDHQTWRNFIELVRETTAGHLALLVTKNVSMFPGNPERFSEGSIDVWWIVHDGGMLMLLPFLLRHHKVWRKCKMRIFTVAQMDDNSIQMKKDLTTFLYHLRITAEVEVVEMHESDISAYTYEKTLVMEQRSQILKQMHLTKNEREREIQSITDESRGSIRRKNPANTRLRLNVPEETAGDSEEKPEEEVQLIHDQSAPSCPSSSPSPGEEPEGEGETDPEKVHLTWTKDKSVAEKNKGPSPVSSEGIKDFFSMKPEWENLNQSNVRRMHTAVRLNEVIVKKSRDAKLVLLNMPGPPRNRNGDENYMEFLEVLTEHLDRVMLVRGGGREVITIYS
# In short: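 Evaluation: F/F0 slope over 10–20 s post-thallium, baseline-normalized / Material: KCC2-expressing HEK cells / Detection: FluoZin2 fluorescence, 480/540 nm, 1 Hz / Times: 48 min dye loading / Medium: Sodium-free N-methylglucamine chloride buffer / Compound: 10 µM single dose, 0.1% DMSO / Control set: bumetanide and DMSO controls / Probe or stimulus: thallium sulfate stimulus buffer at pH 7.3 / Repeats: duplicates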
# [2] = PubChem AID 1714; conditions: HEK293-KCC2 + bumetanide/ouabain, thallium flux FluoZin2; at 10 µM; active compounds read high;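 note: raw slope of fluorescence over initial fluorescence between 10 and 20 s after thallium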
# In short: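 Test system: HEK cells expressing the K-Cl cotransporter KCC2 | Compound: One dose, 10 µM, 0.1% DMSO | Replication: Duplicates | Evaluation: Normalized thallium flux slope | Detection: FluoZin2-AM (0.5 µM) fluorescence, 480 nm ex/540 nm em, 1 Hz kinetic imaging | Incubation: Overnight culture 37 °C, dye loading 48 min | Reagent: Thallium stimulus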
# [3] = molecular target: Solute carrier family 12 member 5 (Homo sapiens) (UniProt Q9H2X9); test: retest of KCC2 transport modulation, ouabain-free – cell-based, HEK293 KCC2, thallium flux, FluoZin2, secondary assay 2, confirmation (AID 1715;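 active = thallium flux slope more than 3 SD above or below the plate's solvent-only control mean, mostly below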;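 note: raw slope with 0.1% DMSO as baseline and bumetanide as block control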); conditions: HEK293-KCC2, thallium flux FluoZin2 fluorescence; at 10 µM; actives lie on both sides; F/F0 rise rate, 10–20 s post-thallium
# [4] = compound effects on native HEK Tl+ uptake – HEK cells, counterscreen 1, counter-screen for KCC2 modulator project, confirmation (AID 1716;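 active = thallium flux rate significantly above the same plate's solvent-only control wells, beyond their mean plus 3 SD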); conditions: HEK293 parental cells, thallium flux FluoZin2, ouabain; at 10 µM; baseline-ratio fluorescence slope, 10–20 s after thallium
# [5] = molecular target: Solute carrier family 12 member 5 (Homo sapiens) (UniProt Q9H2X9); test: modulation of KCC2 thallium flux in HEK cells – cell-based, ouabain, retest, confirmation (AID 1717;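 active = thallium flux slope beyond 3 SD from same-plate DMSO control mean in most replicates, usually higher, sometimes lower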;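 note: slope of initial-normalized fluorescence between seconds 10 and 20 after thallium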); conditions: HEK293-KCC2, thallium flux FluoZin2 fluorescence, at 10 µM, bidirectional: low = inhibitor, high = activator
# [6] = native HEK Tl+ uptake effects, second counter-screen – HEK cells, counterscreen 2, counter-screen for KCC2 modulator project, confirmation (AID 1718;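 active = thallium flux slope above the same plate's solvent-control mean plus 3 SD in both duplicate wells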;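 note: run without ouabain in cells lacking the KCC2 cotransporter; slope of fluorescence scaled to its starting value between 10 and 20 s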); conditions: HEK293 parental, thallium flux FluoZin-2 fluorescence slope; at 10 µM
# In short: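 Material: parental HEK cells. Medium: HBSS, 20 mM HEPES. Reagent: thallium sulfate stimulus, 12 mM in buffer, pH 7.3. Incubation: overnight cell culture at 37 °C, 48 min dye loading, compound before thallium. Signal: FluoZin-2 fluorescence kinetics. Read-out basis: thallium influx rate. Repeats: Per-replicate slope values.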
Structure (SMILES),normalised thallium flux (F/F0 slope) [1],normalized thallium flux [2],normalized thallium flux [3],thallium flux rate (normalised fluorescence) [4],"raw Tl+ flux slope (below DMSO = inhibition, above = activation) [5]",thallium flux slope [6]
O=C(CSC1=NCCS1)Nc1nc(-c2ccccc2)cs1,0.0102,0.00549,0.0253 (active),0.00757,0.0163 (active),0.0115
COc1ccc(C(=O)NN(C)c2nc(-c3ccccc3)cc(C)c2S(C)(=O)=O)cc1,0.0121 (active),0.0071,0.0316,0.00831,0.0204,0.0107
O=C(CNC(=O)c1ccco1)OCC(=O)c1ccccc1,0.00594,0.00472,0.0319,0.00754,0.0197,0.01
COc1cccc(CNC(=O)Cc2csc(Nc3nc(=S)[nH]c4ccccc34)n2)c1,0.0104,0.0662 (active),0.0329,0.0306 (active),0.0519 (active),0.0141 (active)
CCCCn1c(=S)[nH]c2ccccc2c1=O,0.05 (active),0.179 (active),0.0834 (active),0.114 (active),0.145 (active),0.0577 (active)
COc1ccc(C(=O)NC(=S)NNC(=O)c2c(-c3ccccc3)noc2C)cc1,0.00558,0.0445 (active),0.0501 (active),0.0354 (active),0.0401 (active),0.0396 (active)
COC(=O)c1sccc1NC(=O)CCC1CCCC1,0.00664,0.00434,0.032,0.00709,0.0186,0.00941
O=C(N/N=C/c1coc2ccccc2c1=O)c1cc2ccccc2o1,0.0123,0.0194 (active),0.0374,0.0141 (active),0.0271 (active),0.0106
O=C(CSc1nnc(-c2cccs2)n1Cc1ccccc1)N1CCc2ccccc2C1,0.00645,0.00334 (active),0.0237 (active),0.00608 (active),0.0136 (active),0.00891 (active)
COc1cccc(-c2nc(S(=O)(=O)c3ccccc3)c(N3CCOCC3)o2)c1,0.00627,0.0046,0.0314,0.00767,0.0193,0.0105
CC(=O)NNc1cc(=O)c2c(=O)n(C)c(=O)n(C)c2[nH]1,0.0167,0.00524,0.0281,0.00797,0.0159,0.0112
C/C(=N\NC(=S)Nc1ccc(C)cc1)c1cc2ccccc2o1,0.00692,0.0677 (active),0.0558 (active),0.0375 (active),0.0575 (active),0.0352 (active)
O=C(Nc1nnc(-c2ccccc2)o1)c1cc(-c2cccs2)nc2ccccc12,0.0238 (active),0.108 (active),0.0377,0.0864 (active),0.0747 (active),0.0185 (active)
Oc1c(C=Nc2cccc3nsnc23)ccc2ccccc12,0.00934,0.00749,0.0296,0.00781,0.0438,0.0106
Cc1cs/c(=N\N=C\c2ccc(O)cc2)n1Cc1ccco1,0.00586,0.00375,0.0253 (active),0.00654,0.0162,0.0101
O=C(Nc1nnc(C2COc3ccccc3O2)o1)c1ccc(F)cc1 (stereo not given),0.0197 (active),0.06 (active),0.032,0.0287 (active),0.0495 (active),0.0126 (active)
CN(C)c1nc(=Nc2cccc(Cl)c2)ss1,0.0466 (active),0.104 (active),0.0563 (active),0.0721 (active),0.0696 (active),0.0487 (active)
O=c1[nH]c2ccccc2s1,0.00622,0.00492,0.0299,0.00725,0.0175,0.00982
O=C(Cn1cnc2c(nnn2Cc2ccc(F)cc2)c1=O)NCc1ccc2c(c1)OCO2,0.0157,0.00497,0.0238 (active),0.00772,0.0137,0.0107
Cc1ccc(OCC(=O)NNC(=S)NCc2ccccc2)cc1,0.00584,0.0196 (active),0.0307,0.0156 (active),0.0206,0.0162 (active)
